This passage reports IC50 and Ratio IC50 results from ChEMBL document CHEMBL1144006, “Phenylalanine-containing hydroxamic acids as selective inhibitors of class IIb histone deacetylases (HDACs)” (Bioorg Med Chem, 2008).

Structures are written as SMILES.

What is called IC50 is the concentration that inhibits the measured activity by half. Low readings indicate greater potency, high ones weaker potency.

Test [1] is described as follows: Inhibition of HDAC6 in rat liver extract by trypsin assay. An outline of the steps:
(§1)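 Same rat liver extract and the subtype-selective substrates (Z-(propionyl)Lys-AMC for HDAC1, Boc(Ac)Lys-(F3-AMC) for HDAC6), incubated with inhibitor at 37 C. After incubation the reaction was developed with trypsin instead of NDA. IC50 was taken from a dilution series against 0% and 100% (TSA) inhibition standards.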

Another test has as its system MCF7. The test can be described thus: Cytotoxicity against human MCF7 cells after 48 hrs by One aqueous proliferation assay. The test is classed as functional, cell-based. To be noted: MCF7, 48 h. An outline of the steps: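 Cells seeded at 5000 per well, with compound or DMSO vehicle added 24 h after seeding. Incubated 48 h at 37 C, three replicates per concentration. Growth was read by MTS absorbance at 490 nm. GI50 is the concentration reducing cell number by 50% versus control.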

The target in test [2] is Histone deacetylase 1 (Rattus norvegicus, UniProt Q4QQW4). In words: Inhibition of HDAC1 in rat liver extract by trypsin assay. The procedure, abridged:
as §1

For another test, the species on record is Rattus norvegicus. In words: Selectivity for rat liver HDAC6 over rat liver HDAC1.
For test [3], the target named is Histone deacetylase 1 (Homo sapiens, UniProt Q13547). The test can be described thus: Inhibition of FLAG-tagged HDAC1 expressed in human 293T cells. The test is classed as cell-based. The procedure, abridged:
(§2)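 FLAG-HDAC1 or FLAG-HDAC6 was immunoprecipitated with M2 agarose from lysates of overexpressing 293T cells, washed in enzyme buffer and diluted 1:10. Bead suspension, inhibitor and unselective fluorogenic substrate ZMAL were incubated at 37 C for 180 min. The reaction was stopped with TSA/borate pH 9.5/NDA and read at ex 330/em 390 nm. IC50 came from a dilution series against 0% and 100% (TSA) inhibition standards. Selectivity is the ratio of HDAC1 to HDAC6 IC50.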

Test [4] addresses T1, Protein deacetylase HDAC6 (Homo sapiens, UniProt Q9UBN7).
T1 sequence (Q9UBN7 whole entry): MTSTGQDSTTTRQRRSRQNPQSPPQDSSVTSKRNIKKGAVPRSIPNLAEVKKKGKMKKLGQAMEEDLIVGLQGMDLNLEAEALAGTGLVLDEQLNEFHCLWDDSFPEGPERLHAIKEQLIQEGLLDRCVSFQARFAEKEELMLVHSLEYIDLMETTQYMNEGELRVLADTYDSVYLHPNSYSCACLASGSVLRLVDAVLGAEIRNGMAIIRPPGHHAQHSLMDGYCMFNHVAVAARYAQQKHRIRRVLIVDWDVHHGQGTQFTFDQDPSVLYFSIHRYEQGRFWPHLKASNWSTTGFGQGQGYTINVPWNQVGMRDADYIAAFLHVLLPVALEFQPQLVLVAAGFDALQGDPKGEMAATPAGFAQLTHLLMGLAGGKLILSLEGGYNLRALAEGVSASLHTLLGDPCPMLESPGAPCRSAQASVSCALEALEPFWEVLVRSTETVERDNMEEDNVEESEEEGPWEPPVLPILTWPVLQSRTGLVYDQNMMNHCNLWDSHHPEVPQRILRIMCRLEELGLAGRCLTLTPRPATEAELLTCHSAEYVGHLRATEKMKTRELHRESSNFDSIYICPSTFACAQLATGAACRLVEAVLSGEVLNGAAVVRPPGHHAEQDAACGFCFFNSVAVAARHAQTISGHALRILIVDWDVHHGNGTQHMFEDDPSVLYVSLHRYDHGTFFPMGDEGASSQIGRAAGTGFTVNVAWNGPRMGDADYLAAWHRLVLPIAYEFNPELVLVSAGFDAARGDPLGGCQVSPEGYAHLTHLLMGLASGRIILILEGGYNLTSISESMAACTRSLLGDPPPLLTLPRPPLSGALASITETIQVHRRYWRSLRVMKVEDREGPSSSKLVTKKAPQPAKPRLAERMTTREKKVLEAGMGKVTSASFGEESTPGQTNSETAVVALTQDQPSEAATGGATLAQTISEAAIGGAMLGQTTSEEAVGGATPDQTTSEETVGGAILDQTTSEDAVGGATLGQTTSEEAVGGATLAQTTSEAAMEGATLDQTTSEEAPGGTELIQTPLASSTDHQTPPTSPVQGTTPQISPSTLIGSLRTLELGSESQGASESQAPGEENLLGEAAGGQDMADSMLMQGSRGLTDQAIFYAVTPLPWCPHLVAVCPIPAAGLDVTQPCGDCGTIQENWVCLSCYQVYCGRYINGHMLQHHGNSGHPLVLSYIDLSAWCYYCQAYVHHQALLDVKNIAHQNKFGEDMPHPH
The test can be described thus: Inhibition of FLAG-tagged HDAC6 expressed in human 293T cells. The test is classed as cell-based.

The species named for a further test is Homo sapiens. The test can be described thus: Selectivity for human FLAG-tagged HDAC6 over human FLAG-tagged HDAC1. The procedure, abridged: as §2

Chain of Histone deacetylase 1 (Rattus norvegicus, UniProt Q4QQW4) (Q4QQW4 whole entry): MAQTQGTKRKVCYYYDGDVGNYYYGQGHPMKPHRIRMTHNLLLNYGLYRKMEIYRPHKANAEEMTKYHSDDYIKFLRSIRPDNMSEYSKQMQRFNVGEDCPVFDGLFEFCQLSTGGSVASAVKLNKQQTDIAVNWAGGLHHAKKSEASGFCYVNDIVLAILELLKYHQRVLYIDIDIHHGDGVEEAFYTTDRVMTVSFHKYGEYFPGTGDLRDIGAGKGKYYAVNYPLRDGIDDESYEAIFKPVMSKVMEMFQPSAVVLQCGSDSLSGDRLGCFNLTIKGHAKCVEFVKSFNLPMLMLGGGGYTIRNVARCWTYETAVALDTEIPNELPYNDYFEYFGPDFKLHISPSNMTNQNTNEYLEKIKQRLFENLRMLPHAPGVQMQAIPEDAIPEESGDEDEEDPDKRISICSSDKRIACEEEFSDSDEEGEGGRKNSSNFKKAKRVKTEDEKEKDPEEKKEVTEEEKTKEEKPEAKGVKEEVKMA
Chain of Histone deacetylase 1 (Homo sapiens, UniProt Q13547) (Q13547 whole entry): as the sequence (Q4QQW4 whole entry) above, with K8R, E399D, D424E, M481L counted along it

`COC(=O)[C@H](Cc1ccc(-c2ccc3ccccc3c2)cc1)NC(=O)CCCCCCCC(=O)NO`: the IC50 in test [1] is 3.76 µM; in the test with MCF7, 4 µM; against Histone deacetylase 1 [2], 5.19 µM; against Histone deacetylase 1 [3], 10.5 µM; in test [4], 2.85 µM. The results for the Ratio IC50 in the test listed under Rattus norvegicus and in the test listed under Homo sapiens were 1.38 and 3.7, respectively.
